Measured values from ChEMBL document CHEMBL3132763, “Repurposing human Aurora kinase inhibitors as leads for anti-protozoan drug discovery” (Medchemcomm, 2014).

How the values were obtained:
Plasmodium falciparum [1] = test: Antiprotozoal activity against chloroquine-resistant Plasmodium falciparum C2B assessed as growth inhibition after 72 hrs by SYBR Green dye-based fluorescence assay; format: functional, organism-based
Plasmodium falciparum [2] = test: Antiprotozoal activity against chloroquine-resistant Plasmodium falciparum W2 assessed as growth inhibition after 72 hrs by SYBR Green dye-based fluorescence assay; format: functional, organism-based; conditions: W2, 72 h
In short: (§1)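 Laboratory strains (D6, TM91C235, W2) in long-term culture, late-ring/early-trophozoite stage, seeded into pre-dosed 384-well plates at 0.3% parasitemia and 2% hematocrit. Twelve two-fold dilutions from DMSO, final 0.5–10000 ng/ml, in duplicate or quadruplicate. Incubated 72 h at 37°C under 5% CO2/5% O2/90% N2. Lysis buffer with SYBR Green I (final 10x) added, then 24 h dark at room temperature. Fluorescence read; IC50/IC90 from sigmoidal variable-slope fit. Chloroquine 2000 ng/ml batch control.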

Plasmodium falciparum [3] = test: Antiprotozoal activity against chloroquine/mefloquine/pyrimethamine-resistant Plasmodium falciparum C235 assessed as growth inhibition after 72 hrs by SYBR Green dye-based fluorescence assay; format: functional, organism-based; conditions: C235, 72 h; in short: as §1
[4] = Cytotoxicity against human HepG2 cells after 48 hrs by MTT assay; format: cell-based; conditions: read-out: TC50
In short: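 HepG2 cells in supplemented MEM, 9570 cells/well, plated overnight at 37°C. Twelve 1.6-fold dilutions in duplicate, 57–10,000 ng/ml, 48 h. MTT added for 1 h at room temperature in the dark; formazan dissolved in acidified isopropanol; absorbance read. IC50 by sigmoidal variable-slope nonlinear regression; mefloquine served as plate control.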

Plasmodium falciparum [5] = test: Antiprotozoal activity against Plasmodium falciparum D6 assessed as growth inhibition after 72 hrs by SYBR Green dye-based fluorescence assay; format: functional, organism-based; conditions: D6, 72 h; in short: as §1
Leishmania major [6] = test: Antiprotozoal activity against intracellular amastigote stage of Leishmania major infected in mouse […] cells assessed as growth inhibition after 96 hrs by luciferase reporter gene assay; format: functional, organism-based
In short: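 RAW 264.7 macrophages (10,000/well, DMEM/10% HIFBS, 24 h at 37°C) infected overnight with luciferase-expressing L. major promastigotes (100,000/well), then washed three times. Twelve two-fold dilutions in duplicate, final 0.5–10,000 ng/ml, 96 h at 37°C, 5% CO2. Luciferin added for 30 min; luminescence read. IC50 by sigmoidal variable-slope nonlinear regression.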

Leishmania major [7] = test: Antiprotozoal activity against promastigote stage of Leishmania major assessed as growth inhibition after 44 hrs by AlamarBlue staining-based fluorescence assay; format: functional, organism-based
Trypanosoma brucei = test: Antiprotozoal activity against Trypanosoma brucei 427 assessed as growth inhibition after 48 hrs by PrestoBlue-based fluorescence assay; format: functional, organism-based; conditions: Trypanosoma brucei, 427, 48 h
In short: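 T. brucei brucei strain 427 at 5 × 10^3 cells/well in HMI-9 with compound; 37°C, 5% CO2, 48 h. PrestoBlue added for a further 4 h; fluorescence read at ex 530 / em 590 nm.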

[8] = Selectivity ratio of TC50 for human HepG2 cells to EC50 for Plasmodium falciparum D6; format: ADME, cell-based

Row | Structure (SMILES) | EC50 (Plasmodium falciparum [1]) | EC50 (Plasmodium falciparum [2]) | EC50 (Plasmodium falciparum [3]) | CC50 at 48 h [4] | EC50 (Plasmodium falciparum [5]) | EC50 (Leishmania major [6]) | EC50 (Leishmania major [7]) | EC50 (Trypanosoma brucei) | selectivity ratio [8]
1 | CC(=O)N1C(=O)/C(=C(\Nc2ccc(CN3CCCCC3)cc2)c2ccccc2)c2cc([N+](=O)[O-])ccc21 | 0.249 µM | 0.307 µM | 0.271 µM | > 6 µM | 0.275 µM | 2.04 µM | 1.08 µM | 0.13 µM | –
2 | CC(=O)N1C(=O)/C(=C(\Nc2ccc(CN3CCCCC3)cc2)c2ccccc2)c2cc(N)ccc21 | 0.21 µM | 0.241 µM | 0.243 µM | 1.81 µM | 0.218 µM | > 4 µM | > 4 µM | 3.25 µM | –
3 | Nc1ccc2c(c1)/C(=C(/Nc1ccc(CN3CCCCC3)cc1)c1ccccc1)C(=O)N2 | 0.175 µM | 0.228 µM | 0.176 µM | > 6 µM | 0.199 µM | > 4 µM | 0.79 µM | 1.16 µM | –
4 | CS(=O)(=O)Nc1ccc2c(c1)/C(=C(/Nc1ccc(CN3CCCCC3)cc1)c1ccccc1)C(=O)N2 | – | 0.086 µM | 0.058 µM | 0.2 µM | 0.052 µM | > 4 µM | 0.39 µM | 0.02 µM | –
5 | O=C1Nc2ccc(NS(=O)(=O)c3ccccc3)cc2/C1=C(/Nc1ccc(CN2CCCCC2)cc1)c1ccccc1 | 0.082 µM | 0.144 µM | 0.12 µM | 3.29 µM | 0.107 µM | 1.91 µM | 0.85 µM | 0.01 µM | –
6 | CC(=O)Nc1ccc2c(c1)/C(=C(/Nc1ccc(CN3CCCCC3)cc1)c1ccccc1)C(=O)N2 | 0.056 µM | 0.088 µM | 0.074 µM | > 6 µM | 0.068 µM | > 4 µM | 1.52 µM | 0.15 µM | –
7 | CCS(=O)(=O)Nc1ccc2c(c1)/C(=C/Nc1ccc(CN3CCCCC3)cc1)C(=O)N2 | 0.173 µM | 0.273 µM | 0.242 µM | 5 µM | 0.241 µM | > 4 µM | 2.77 µM | 1.32 µM | –
8 | CCS(=O)(=O)Nc1ccc2c(c1)/C(=C(\C)Nc1ccc(CN3CCCCC3)cc1)C(=O)N2 | 1.06 µM | 1.26 µM | 1.19 µM | > 6 µM | 1.36 µM | > 4 µM | > 4 µM | 3.36 µM | –
9 | CC/C(Nc1ccc(CN2CCCCC2)cc1)=C1/C(=O)Nc2ccc(NS(=O)(=O)CC)cc21 | 0.143 µM | 0.347 µM | 0.255 µM | > 6 µM | 0.233 µM | > 4 µM | 2.8 µM | 1.79 µM | –
10 | CCCC/C(Nc1ccc(CN2CCCCC2)cc1)=C1/C(=O)Nc2ccc(NS(=O)(=O)CC)cc21 | 0.148 µM | 0.217 µM | 0.17 µM | > 6 µM | 0.167 µM | > 4 µM | 2.6 µM | 1.67 µM | –
11 | CCS(=O)(=O)Nc1ccc2c(c1)/C(=C(/NC1CCN(C)CC1)c1ccccc1)C(=O)N2 | > 15 µM | > 15 µM | > 15 µM | > 10 µM | > 15 µM | > 4 µM | > 4 µM | > 50 µM | –
12 | CCS(=O)(=O)Nc1ccc2c(c1)/C(=C(/Nc1ccccc1)c1ccccc1)C(=O)N2 | 0.117 µM | 0.143 µM | 0.118 µM | 4.7 µM | 0.109 µM | > 4 µM | > 4 µM | 1.44 µM | 50
13 | CCS(=O)(=O)Nc1ccc2c(c1)/C(=C(/Nc1ccc(C)cc1)c1ccccc1)C(=O)N2 | 1.57 µM | 2.49 µM | 1.64 µM | 3.1 µM | 1.61 µM | > 4 µM | 2.6 µM | 0.37 µM | –
14 | CCS(=O)(=O)Nc1ccc2c(c1)/C(=C(/Nc1ccc(CN3CCOCC3)cc1)c1ccccc1)C(=O)N2 | – | 0.077 µM | 0.031 µM | 1.31 µM | 0.054 µM | 1.68 µM | 0.94 µM | 0.1 µM | –
15 | CCS(=O)(=O)Nc1ccc2c(c1)/C(=C(/Nc1ccc(N3CCCCC3)cc1)c1ccccc1)C(=O)N2 | 0.735 µM | 0.832 µM | 0.647 µM | > 6 µM | 0.595 µM | > 4 µM | 0.62 µM | 1.53 µM | –
16 | O=C1Nc2ccccc2/C1=C(/Nc1ccc(CN2CCCCC2)cc1)c1ccccc1 | 0.16 µM | 0.273 µM | 0.227 µM | > 6 µM | 0.23 µM | > 4 µM | 0.77 µM | 0.07 µM | –
17 | CO[C@@H](C(=O)N1Cc2n[nH]c(NC(=O)c3ccc(N4CCN(C)CC4)cc3)c2C1)c1ccccc1 [DANUSERTIB] | – | – | – | 4 µM | 0.857 µM | – | > 21 µM | – | –
18 | CCS(=O)(=O)Nc1ccc2c(c1)/C(=C(/Nc1ccc(CN3CCCCC3)cc1)c1ccccc1)C(=O)N2 [HESPERADIN] | 0.014 µM | 0.021 µM | 0.01 µM | < 0.2 µM | 0.01 µM | 2.37 µM | 0.12 µM | 0.06 µM | –
19 | Cc1cc(Nc2cc(N3CCN(C)CC3)nc(Sc3ccc(NC(=O)C4CC4)cc3)n2)n[nH]1 [TOZASERTIB] | – | – | – | 3.3 µM | 0.838 µM | – | > 21 µM | 10 µM | –
